Calls of active or inactive are those of the source. The rule behind the calls is not given here.
Key:
[1] = Solubility of the compound in propylene glycol; type: physicochemical
Cavia porcellus = species: Cavia porcellus; assay: Inotropic activity at guinea pig left atria sodium/potassium-transporting ATPase up to 10^-4 M
[2] = Inhibition of rat brain sodium/potassium-transporting ATPase in presence of Mg2+ and Na+; settings: read-out: I50
Procedure, shortened: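 Rat brain Na+,K+-ATPase assayed with no preincubation of steroid and enzyme. Na+,K+-dependent activity was taken as activity with Mg2+, Na+ and K+ minus basal activity from tubes with Mg2+ and Na+ only. I50 (M) is from two to four runs.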

[3] = Inhibition of rat brain sodium/potassium-transporting ATPase after 10 mins in presence of Mg2+ and Na+; settings: read-out: I50
Procedure, shortened: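 Rat brain Na+,K+-ATPase. The steroid was added to enzyme medium lacking K+ and preincubated 10 min, then KCl was added to start Na+,K+-ATPase activity. Basal activity from tubes with Mg2+ and Na+ only was subtracted from activity with Mg2+, Na+ and K+. I50 (M) is from two to four runs.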

solubility [1]	Activity (Cavia porcellus)	Compound	IC50 [2] [nM]	IC50 [3] [nM]
Insoluble	inactive	C=C1C(=O)OC[C@@H]1[C@H]1CC=C2[C@@H]3CC[C@@H]4C[C@@H](O)CC[C@]4(C)[C@H]3CC[C@@]21C		
		C[C@H]1O[C@@H](O[C@H]2[C@@H](O)C[C@H](O[C@H]3[C@@H](O)C[C@H](O[C@H]4CC[C@@]5(C)[C@H](CC[C@@H]6[C@@H]5CC[C@]5(C)[C@@H](C7=CC(=O)OC7)CC[C@]65O)C4)O[C@@H]3C)O[C@@H]2C)C[C@H](O)[C@@H]1O [DIGITOXIN]	700	240
Insoluble	inactive	C=C1C(=O)OC[C@H]1[C@H]1CC=C2[C@@H]3CC[C@@H]4C[C@@H](O)CC[C@]4(C)[C@H]3CC[C@@]21C	> 100000	> 100000
		C[C@@H]1O[C@@H](O[C@H]2C[C@@H](O)[C@]3(CO)[C@H]4[C@H](O)C[C@]5(C)[C@@H](C6=CC(=O)OC6)CC[C@]5(O)[C@@H]4CC[C@]3(O)C2)[C@H](O)[C@H](O)[C@H]1O [OUABAIN]	500	40
		C[C@]12CC[C@H](O)C[C@H]1CC[C@@H]1[C@@H]2CC[C@]2(C)[C@@H](C3=CC(=O)OC3)CC[C@]12O [DIGITOXIGENIN]	460	500

Compound	solubility [1]	Activity (Cavia porcellus)	IC50 [2] [nM]	IC50 [3] [nM]
C[C@]12CC[C@H](O)C[C@H]1CC[C@H]1C3=CC[C@H](C4=CC(=O)OC4)[C@@]3(C)CC[C@@H]12	Insoluble	inactive	63000	40000
